{"source": "paper PMC3003407", "about": "(The Journal of Biological Chemistry, 2010)", "key": {"FN": {"target": "FN (Homo sapiens, UniProt P02751)", "assay": "Competition of 0.3 nM b-FUD binding to adsorbed FN", "settings": "1000 nM competitor", "summary_of_the_method": "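Wells coated overnight at 4 °C with 10 μg/ml (40 nM) FN, then blocked with 5% BSA in TBST. 0.3 nM biotinylated FUD was added together with competitor in TBST plus 0.1% BSA for 2 h. Detection used alkaline phosphatase–streptavidin (1:20,000, 1 h), 4-nitrophenyl phosphate (1 mg/ml, TBS pH 9.0) and A405. Triplicates, background-subtracted, expressed relative to b-FUD alone.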"}, "[1]": {"target": "recombinant human N-terminal 70-kDa fibrin- and gelatin-binding fragment of fibronectin (N-9FNI, residues 32-608) (human) (UniProt P02751)", "assay": "ITC"}, "[2]": {"target": "human plasma fibronectin (human)", "assay": "ELISA"}}, "note": "pKd: −log10 of the molar value.", "data": [{"substance": "N-^5FNI: Recombinant FN fibrin-binding fragment, residues 32–290", "values": [{"measurement": "competition with b-FUD for binding to FN", "setting": "FN", "result": "minor degree"}]}, {"substance": "functional upstream domain (FUD) of Streptococcus pyogenes F1 adhesin, recombinant, 56 residues with tails (domain or fragment)", "values": [{"measurement": "pKd", "setting": "[1]", "result": 8.28}]}, {"substance": "FUD i29/30 (single alanine inserted between Ile-29 and Asp-30) (domain or fragment)", "values": [{"measurement": "percent competition at 10 μM", "setting": "[2]", "result": 20, "unit": "%"}]}]}
